Laboratory results as given in publication PMC8592256 (Nature structural & molecular biology, 2021).

What was measured:
Format in all cases: binding
[1] = test system: human katanin AAA domain variability hotspot mutant constructs (L214C, T253N, A419L, T422K etc.); experiment: DSF, katanin AAA domain variability hotspot mutants
Method in brief: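 Human katanin constructs (AAA domain aa 171–491, or aa 111–491; WT or mutants) were expressed in E. coli Rosetta (DE3) pLysS and purified by MBP-affinity, protease tag cleavage, anion exchange and gel filtration. Protein was 8 μM in 20 mM HEPES.Na, 120 mM NaCl, 5 mM MgCl2, 1 mM TCEP, 10 mM (NH4)2SO4, pH 7.5, with SYPRO Orange. Ligand was ADP 1 mM or compound 50–500 μM, in 5% DMSO final. Tm was taken as the minimum of the first derivative of fluorescence versus temperature.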

[2] = target: T1, FIGL1-WT (Homo sapiens, UniProt Q6PIW4); experiment: DSF, FIGL1-WT; conditions: ADP 1 mM; WT and Asp-to-Cys mutant to a similar extent
T1 sequence (Q6PIW4 288-674): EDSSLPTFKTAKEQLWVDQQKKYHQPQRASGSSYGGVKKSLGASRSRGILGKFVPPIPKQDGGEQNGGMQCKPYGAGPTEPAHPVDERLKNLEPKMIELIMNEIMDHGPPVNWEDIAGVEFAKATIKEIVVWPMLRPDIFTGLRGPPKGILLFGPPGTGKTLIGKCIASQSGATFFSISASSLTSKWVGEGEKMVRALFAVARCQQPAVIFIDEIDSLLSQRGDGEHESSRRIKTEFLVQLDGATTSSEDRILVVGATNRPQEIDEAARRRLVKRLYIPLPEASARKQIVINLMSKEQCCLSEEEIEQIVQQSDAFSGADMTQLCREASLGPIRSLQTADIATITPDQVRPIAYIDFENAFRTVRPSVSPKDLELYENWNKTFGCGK
Method in brief: (§1)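 FIGL1 and HS-VPS4B (WT and Asp-to-Cys mutant) were scanned at 8 μM protein, with or without ADP 1 mM, in 20 mM HEPES.Na, 120 mM NaCl, 5 mM MgCl2, 1 mM TCEP, 10 mM (NH4)2SO4, pH 7.5. Buffer contained SYPRO Orange and 5% DMSO final. Melting temperature was taken from the minimum of the first derivative of the fluorescence–temperature curve. ΔTm was relative to the no-ADP control.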

[3] = target: T2, HS-VPS4B-WT (Homo sapiens, UniProt O75351); experiment: DSF, HS-VPS4B-WT; conditions: ADP 1 mM; WT and Asp-to-Cys mutant to a similar extent
T2 sequence (O75351 1-444): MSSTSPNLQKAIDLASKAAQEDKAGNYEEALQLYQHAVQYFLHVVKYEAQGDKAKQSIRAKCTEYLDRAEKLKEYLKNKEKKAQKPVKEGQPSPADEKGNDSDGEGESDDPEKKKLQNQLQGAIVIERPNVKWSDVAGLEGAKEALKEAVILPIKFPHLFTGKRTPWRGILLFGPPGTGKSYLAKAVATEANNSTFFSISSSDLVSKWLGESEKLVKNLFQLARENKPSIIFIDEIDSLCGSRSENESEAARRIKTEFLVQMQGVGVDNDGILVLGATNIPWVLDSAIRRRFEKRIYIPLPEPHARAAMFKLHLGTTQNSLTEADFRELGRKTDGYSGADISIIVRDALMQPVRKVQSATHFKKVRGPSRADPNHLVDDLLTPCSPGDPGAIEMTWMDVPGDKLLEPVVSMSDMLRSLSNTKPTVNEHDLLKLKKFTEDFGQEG
Method in brief: as §1

| Structure (SMILES) | shift in melting temperature (ΔTm) ([1]; ADP 1 mM, five alleles with mutations at the variability hotspots) | increase in thermal stability on ADP binding [2] | increase in thermal stability on ADP binding [3] | effect of mutation on compound binding (DSF) ([1]; three of the four variability hotspot mutations, compound 500 μM) |
| --- | --- | --- | --- | --- |
| Nc1ncnc2c1ncn2[C@@H]1O[C@H](COP(=O)(O)OP(=O)(O)O)[C@@H](O)[C@H]1O [ADP, adenosine 5’-diphosphate] | +4 to +6 °C | ~+3 °C | approximately +5 °C |  |
| Nc1nc2c(-c3ccccc3)cccn2n1 [compound 1, 8-phenyl-triazolopyridine-2-amine] |  |  |  | reduced compound binding |
